Data set [1] is described as follows: Metabolic stability in human liver microsomes assessed as parent compound remaining after 15 mins. It counts as ADME, Microsome. The following applies: read-out: Stability. In general terms: Microsomes from liver hold many membrane-bound enzymes, among them those of drug oxidation.
Data set [2] can be described thus: Metabolic stability in mouse liver microsomes assessed as parent compound remaining after 15 mins. Type of data set: ADME, Microsome. The settings on record: read-out: Stability.
Data set [3] addresses T1, Toxin B (Clostridioides difficile, UniProt P18177). Nature of the data set: Inhibition of Clostridium difficile toxin B […] CHO cells assessed as reduction in caspase 3/7 activation pre-incubated for 1 hr before TcdB addition by luminescence based assay. Type of data set: cell-based.
In data set [4] the target is Toxin A (Clostridioides difficile, UniProt P16154). The data set is described as follows: Inhibition of Clostridium difficile toxin A […] CHO cells assessed as reduction in caspase 3/7 activation pre-incubated for 1 hr before TcdA addition by luminescence based assay. It counts as cell-based.
Data set [5] addresses T1, Toxin B. The data set is described as follows: Inhibition of C-terminal 6-His tagged recombinant Clostridium difficile toxin B glucosyltransferase domain assessed as reduction in UDP-glucose hydrolysis activity using UDP-glucose substrate and ADP Alexa633 tracer incubated for 3 hrs by fluorescence polarization assay. (In general: In fluorescence polarisation assays a small probe gives low polarisation when free and higher when bound to something large.)

A short description of data set [6]: Metabolic stability in mouse plasma assessed as parent compound remaining after 2 hrs. Type of data set: ADME, cell-free. Put shortly: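 Compound incubated in mouse plasma for 2 h. Parent compound remaining was measured, and the carboxylic acid hydrolysis product was also monitored.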

The source of these data is ChEMBL document CHEMBL4325886, “Synthesis and SAR studies of novel benzodiazepinedione-based inhibitors of Clostridium difficile (C. difficile) toxin B (TcdB)” (Bioorg Med Chem Lett, 2018).

Molecules are shown by their SMILES.

Sequence of Toxin A (P16154 whole entry, the tested form may be a part): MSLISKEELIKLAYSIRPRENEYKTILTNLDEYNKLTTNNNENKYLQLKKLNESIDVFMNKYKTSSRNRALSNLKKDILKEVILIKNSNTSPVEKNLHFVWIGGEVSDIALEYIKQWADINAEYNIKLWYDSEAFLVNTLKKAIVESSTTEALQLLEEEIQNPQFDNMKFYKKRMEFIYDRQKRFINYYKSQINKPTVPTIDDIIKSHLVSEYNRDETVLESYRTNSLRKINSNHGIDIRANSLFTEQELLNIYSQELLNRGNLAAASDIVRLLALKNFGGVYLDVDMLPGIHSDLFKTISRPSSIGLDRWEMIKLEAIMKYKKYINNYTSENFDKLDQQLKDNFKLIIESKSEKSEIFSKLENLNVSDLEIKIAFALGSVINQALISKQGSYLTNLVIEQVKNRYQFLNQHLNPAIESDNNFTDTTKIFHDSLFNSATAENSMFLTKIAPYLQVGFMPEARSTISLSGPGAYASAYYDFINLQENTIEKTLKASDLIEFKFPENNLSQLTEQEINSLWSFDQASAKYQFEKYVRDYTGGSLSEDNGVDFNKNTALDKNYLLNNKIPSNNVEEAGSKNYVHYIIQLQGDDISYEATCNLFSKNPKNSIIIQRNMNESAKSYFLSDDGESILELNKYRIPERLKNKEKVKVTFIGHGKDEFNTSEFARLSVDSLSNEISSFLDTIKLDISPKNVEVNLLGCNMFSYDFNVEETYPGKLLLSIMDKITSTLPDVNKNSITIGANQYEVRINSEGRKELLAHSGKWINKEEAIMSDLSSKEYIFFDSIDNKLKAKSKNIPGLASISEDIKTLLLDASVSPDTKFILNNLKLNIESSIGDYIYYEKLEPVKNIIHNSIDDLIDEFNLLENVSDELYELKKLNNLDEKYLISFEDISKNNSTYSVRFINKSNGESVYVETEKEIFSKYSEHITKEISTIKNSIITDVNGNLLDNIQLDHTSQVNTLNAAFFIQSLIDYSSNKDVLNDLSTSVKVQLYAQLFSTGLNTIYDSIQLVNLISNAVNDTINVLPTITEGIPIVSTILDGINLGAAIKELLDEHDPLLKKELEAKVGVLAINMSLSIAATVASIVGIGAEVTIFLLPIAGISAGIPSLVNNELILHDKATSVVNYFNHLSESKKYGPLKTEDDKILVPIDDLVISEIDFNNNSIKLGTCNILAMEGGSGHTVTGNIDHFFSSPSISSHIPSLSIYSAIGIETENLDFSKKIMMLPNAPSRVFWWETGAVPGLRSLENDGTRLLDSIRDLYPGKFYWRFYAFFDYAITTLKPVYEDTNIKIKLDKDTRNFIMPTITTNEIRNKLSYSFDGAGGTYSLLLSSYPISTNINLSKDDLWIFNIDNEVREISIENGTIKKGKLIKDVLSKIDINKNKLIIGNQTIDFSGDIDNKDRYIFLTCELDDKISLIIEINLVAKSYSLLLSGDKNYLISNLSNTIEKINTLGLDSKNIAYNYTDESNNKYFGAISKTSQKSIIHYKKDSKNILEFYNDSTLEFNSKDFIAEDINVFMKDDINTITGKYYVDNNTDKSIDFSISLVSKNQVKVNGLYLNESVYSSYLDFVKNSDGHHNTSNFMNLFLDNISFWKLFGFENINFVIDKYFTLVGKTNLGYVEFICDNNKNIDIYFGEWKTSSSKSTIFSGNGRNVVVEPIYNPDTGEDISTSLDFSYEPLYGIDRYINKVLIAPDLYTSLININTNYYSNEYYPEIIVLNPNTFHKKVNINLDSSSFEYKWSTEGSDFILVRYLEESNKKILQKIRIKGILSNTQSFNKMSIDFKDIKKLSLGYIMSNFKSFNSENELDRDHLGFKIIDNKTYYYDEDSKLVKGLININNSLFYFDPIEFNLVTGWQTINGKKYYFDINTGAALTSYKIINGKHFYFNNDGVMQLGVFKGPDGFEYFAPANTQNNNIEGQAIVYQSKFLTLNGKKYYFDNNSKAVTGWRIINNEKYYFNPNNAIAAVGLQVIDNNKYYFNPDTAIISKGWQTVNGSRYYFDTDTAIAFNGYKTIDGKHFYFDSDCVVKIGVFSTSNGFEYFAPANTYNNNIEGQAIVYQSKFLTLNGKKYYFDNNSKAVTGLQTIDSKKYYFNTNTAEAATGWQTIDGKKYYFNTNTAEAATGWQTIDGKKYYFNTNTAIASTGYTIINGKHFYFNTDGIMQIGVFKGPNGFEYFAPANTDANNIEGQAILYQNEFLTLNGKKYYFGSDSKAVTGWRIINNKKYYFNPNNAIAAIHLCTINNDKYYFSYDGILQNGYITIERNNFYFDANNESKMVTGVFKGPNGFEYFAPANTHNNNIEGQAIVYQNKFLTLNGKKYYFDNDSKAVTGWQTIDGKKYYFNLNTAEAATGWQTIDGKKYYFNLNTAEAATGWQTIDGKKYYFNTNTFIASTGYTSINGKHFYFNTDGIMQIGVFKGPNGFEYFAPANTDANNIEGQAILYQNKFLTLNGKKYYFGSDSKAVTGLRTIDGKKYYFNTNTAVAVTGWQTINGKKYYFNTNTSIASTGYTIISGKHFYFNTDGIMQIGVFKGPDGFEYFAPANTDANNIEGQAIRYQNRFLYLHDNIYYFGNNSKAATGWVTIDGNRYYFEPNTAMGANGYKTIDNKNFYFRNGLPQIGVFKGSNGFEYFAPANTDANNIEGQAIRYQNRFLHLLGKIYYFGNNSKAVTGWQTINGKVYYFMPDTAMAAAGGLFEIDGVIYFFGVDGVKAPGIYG
T1 sequence (P18177 whole entry): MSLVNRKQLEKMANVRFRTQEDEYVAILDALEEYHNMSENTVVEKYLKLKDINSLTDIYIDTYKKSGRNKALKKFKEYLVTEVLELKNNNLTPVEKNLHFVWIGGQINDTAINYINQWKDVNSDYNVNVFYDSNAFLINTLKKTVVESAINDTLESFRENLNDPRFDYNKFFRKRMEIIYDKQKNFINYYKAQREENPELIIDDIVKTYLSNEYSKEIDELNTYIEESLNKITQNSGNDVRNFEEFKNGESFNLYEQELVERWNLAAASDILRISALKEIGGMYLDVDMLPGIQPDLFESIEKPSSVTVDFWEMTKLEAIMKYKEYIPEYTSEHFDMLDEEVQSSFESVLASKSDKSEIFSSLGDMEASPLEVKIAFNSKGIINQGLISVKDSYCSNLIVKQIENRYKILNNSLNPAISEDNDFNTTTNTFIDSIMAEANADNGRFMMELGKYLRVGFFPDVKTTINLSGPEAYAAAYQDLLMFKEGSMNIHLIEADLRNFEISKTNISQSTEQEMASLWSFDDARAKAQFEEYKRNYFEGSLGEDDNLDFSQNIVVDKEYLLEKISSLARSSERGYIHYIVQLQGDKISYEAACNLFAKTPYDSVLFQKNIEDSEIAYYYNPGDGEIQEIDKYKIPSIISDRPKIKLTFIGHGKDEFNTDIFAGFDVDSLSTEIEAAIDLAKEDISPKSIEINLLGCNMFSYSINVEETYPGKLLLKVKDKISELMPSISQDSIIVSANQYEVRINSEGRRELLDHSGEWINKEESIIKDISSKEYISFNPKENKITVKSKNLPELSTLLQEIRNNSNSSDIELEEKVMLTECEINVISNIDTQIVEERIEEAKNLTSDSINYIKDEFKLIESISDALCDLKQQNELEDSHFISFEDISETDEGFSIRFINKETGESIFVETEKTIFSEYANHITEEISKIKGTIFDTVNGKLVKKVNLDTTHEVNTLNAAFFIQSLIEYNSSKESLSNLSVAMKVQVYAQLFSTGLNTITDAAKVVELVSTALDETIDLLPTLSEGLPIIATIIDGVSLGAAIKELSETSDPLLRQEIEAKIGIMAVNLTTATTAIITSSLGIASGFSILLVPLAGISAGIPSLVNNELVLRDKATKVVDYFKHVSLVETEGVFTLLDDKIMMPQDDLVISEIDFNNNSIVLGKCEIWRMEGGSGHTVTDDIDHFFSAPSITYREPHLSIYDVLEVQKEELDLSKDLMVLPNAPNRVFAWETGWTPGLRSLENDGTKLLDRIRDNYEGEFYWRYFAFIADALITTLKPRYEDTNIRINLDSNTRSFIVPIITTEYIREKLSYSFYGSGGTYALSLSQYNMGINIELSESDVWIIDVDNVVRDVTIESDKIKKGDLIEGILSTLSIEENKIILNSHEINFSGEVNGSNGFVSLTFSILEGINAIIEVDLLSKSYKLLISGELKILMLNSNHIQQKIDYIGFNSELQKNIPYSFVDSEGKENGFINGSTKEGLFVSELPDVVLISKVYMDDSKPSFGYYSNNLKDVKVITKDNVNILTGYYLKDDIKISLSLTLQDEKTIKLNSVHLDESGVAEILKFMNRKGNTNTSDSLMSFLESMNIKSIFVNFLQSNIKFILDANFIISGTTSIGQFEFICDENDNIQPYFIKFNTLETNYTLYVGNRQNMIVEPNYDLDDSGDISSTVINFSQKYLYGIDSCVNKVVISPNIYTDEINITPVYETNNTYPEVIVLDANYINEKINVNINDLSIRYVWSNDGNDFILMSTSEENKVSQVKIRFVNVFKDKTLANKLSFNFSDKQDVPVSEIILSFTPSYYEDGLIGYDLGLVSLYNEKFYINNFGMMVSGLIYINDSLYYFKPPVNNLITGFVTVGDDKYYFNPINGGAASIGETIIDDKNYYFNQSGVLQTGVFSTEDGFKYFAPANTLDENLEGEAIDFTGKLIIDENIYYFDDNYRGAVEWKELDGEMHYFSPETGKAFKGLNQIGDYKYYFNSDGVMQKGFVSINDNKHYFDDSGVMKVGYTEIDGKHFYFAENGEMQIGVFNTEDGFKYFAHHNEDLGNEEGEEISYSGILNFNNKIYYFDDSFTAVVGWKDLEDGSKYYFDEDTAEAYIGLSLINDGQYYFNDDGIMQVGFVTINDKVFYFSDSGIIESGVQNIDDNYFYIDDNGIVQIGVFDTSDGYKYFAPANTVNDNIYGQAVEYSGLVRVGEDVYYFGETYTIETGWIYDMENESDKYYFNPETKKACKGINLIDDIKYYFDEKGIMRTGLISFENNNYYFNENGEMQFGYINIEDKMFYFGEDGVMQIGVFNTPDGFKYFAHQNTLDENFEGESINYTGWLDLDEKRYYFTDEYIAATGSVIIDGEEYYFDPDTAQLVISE

Usually IC50 stands for the concentration needed to halve the response being measured. For `COc1ccc(NC(=O)c2ccc(CN3C(=O)c4ccc(Cl)cc4NC(=O)[C@H]3Cc3ccccn3)cc2C)nc1`, the remaining at 0.25 h was 68% in data set [1] and 51% in data set [2]. Besides, the IC50 in data set [3] was 71 nM; in data set [4] it was 480 nM; in data set [5], 10 nM.

Consider `COc1cnc(NC(=O)c2ccc(CN3C(=O)c4ccc(Cl)cc4NC(=O)[C@H]3Cc3ccccn3)cc2Cl)nc1`, for which the values for the remaining at 0.25 h in data set [1] and in data set [2] were 73% and 38%, respectively. Moreover, the IC50 in data set [3] worked out at 53 nM; in data set [4], 920 nM; in data set [5], 4 nM.

With `Cc1cnc(NC(=O)c2ccc(CN3C(=O)c4ccc(Cl)cc4NC(=O)[C@H]3Cc3ccccn3)cc2Cl)nc1`, the remaining at 0.25 h in data set [1] was 79%; in data set [2], 33%. For the same compound, the IC50 in data set [3] is 130 nM; in data set [4] it was 1500 nM; in data set [5], 4 nM.

Turning to `O=C(c1ccc(CN2C(=O)c3ccc(Cl)cc3NC(=O)[C@H]2Cc2ccccn2)cc1)c1ccccn1`, the remaining at 0.25 h was found to be 64% in data set [1] and 79% in data set [2]. For the same compound, the IC50 in data set [3] is 4200 nM; in data set [4] it was 37000 nM; in data set [5] it was 45 nM.

Take `O=C(c1ccc(CN2C(=O)c3ccc(Cl)cc3NC(=O)[C@H]2Cc2ccccn2)cc1)c1cccn2ncnc12`: the remaining at 0.25 h in data set [1] came to 15%; in data set [2] it was 44%. The results for the IC50 in data set [3] and in data set [5] were 1600 nM and 61 nM, respectively.

Turning to `Cc1cnc(NC(=O)c2ccc(CN3C(=O)c4ccc(Cl)cc4NC(=O)[C@H]3Cc3ccccn3)cc2Cl)cn1`, the remaining at 0.25 h in data set [1] amounted to 81%; in data set [2] it was 79%. The IC50 in data set [3] came to 220 nM; in data set [4], 2100 nM; in data set [5] it was 9 nM.

For the compound `Cc1cccc(C(=O)c2ccc(CN3C(=O)c4ccc(Cl)cc4NC(=O)[C@H]3Cc3ccccn3)cc2)n1`, the remaining at 0.25 h was found to be 25% in data set [1] and 3% in data set [2]. The IC50 in data set [5] amounted to 340 nM.

With `O=C(O)c1c(Cl)cc(CN2C(=O)c3ccc(Cl)cc3NC(=O)[C@H]2Cc2ccccn2)cc1Cl`, the IC50 in data set [5] came to 7400 nM.

As for `Cc1cnc(NC(=O)c2ccc(CN3C(=O)c4ccc(Cl)cc4NC(=O)[C@H]3Cc3ccccn3)cc2C)nc1`, the remaining at 0.25 h in data set [1] is 74%; in data set [2] it was 44%. For the same compound, the figures for the 50% inhibitory concentration (IC50) in data set [3], in data set [4] and in data set [5] were 130 nM, 3000 nM and 4 nM, respectively.

For the compound `Cc1ccc(C(=O)c2ccc(CN3C(=O)c4ccc(Cl)cc4NC(=O)[C@H]3Cc3ccccn3)cc2)nc1`, the values for the remaining at 0.25 h in data set [1] and in data set [2] were 57% and 68%, respectively. Also, the IC50 stood at 5900 nM in data set [3], 23000 nM in data set [4] and 38 nM in data set [5].

As to `O=C(O)c1ccc(CN2C(=O)c3ccc(Cl)cc3NC(=O)[C@H]2Cc2ccccn2)cc1Cl`, the IC50 in data set [5] is 480 nM.

As for `COc1cc(CN2C(=O)c3ccc(Cl)cc3NC(=O)[C@H]2Cc2ccccn2)ccc1C(=O)Nc1ccc(C)cn1`, the remaining at 0.25 h in data set [1] turned out to be 62%; in data set [2], 49%. Besides, the IC50 in data set [3] came to 1900 nM; in data set [4], 11000 nM; in data set [5] it was 9 nM.

Turning to `Cn1ccnc1C(=O)c1ccc(CN2C(=O)c3ccc(Cl)cc3NC(=O)[C@H]2Cc2ccccn2)cc1`, the remaining at 0.25 h was 49% in data set [1] and 33% in data set [2]. Also, the IC50 in data set [3] is greater than 100000 nM; in data set [4] it was greater than 100000 nM; in data set [5], 190 nM.

For the compound `Cc1ccc(NC(=O)c2ccc(CN3C(=O)c4ccc(Cl)cc4NC(=O)[C@H]3Cc3ccccn3)cc2Cl)nc1`, the remaining at 0.25 h in data set [1] and in data set [2] was 57% throughout. The IC50 in data set [3] is 24 nM; in data set [4], 580 nM; in data set [5] it was 5 nM.

For the compound `Cc1cc(CN2C(=O)c3ccc(Cl)cc3NC(=O)[C@H]2Cc2ccccn2)ccc1C(=O)Nc1ccc(F)cn1`, the remaining at 0.25 h in data set [1] came to 85%; in data set [2], 60%. Further, the results for the IC50 in data set [3], in data set [4] and in data set [5] were 62 nM, 860 nM and 8 nM, respectively.

As to `COc1cc(CN2C(=O)c3ccc(Cl)cc3NC(=O)[C@H]2Cc2ccccn2)ccc1C(=O)Nc1ccc(F)cn1`, the remaining at 0.25 h worked out at 94% in data set [1] and 67% in data set [2]. The IC50 is 1100 nM in data set [3], 17000 nM in data set [4] and 14 nM in data set [5].

`COc1cnc(NC(=O)c2ccc(CN3C(=O)c4ccc(Cl)cc4NC(=O)[C@H]3Cc3ccccn3)cc2)nc1`: the Stability result in data set [6] (2 h) is reported as “Unstable”. The 50% inhibitory concentration (IC50) in data set [3] is 3 nM.

With `COc1ccc(NC(=O)c2ccc(CN3C(=O)c4ccc(Cl)cc4NC(=O)[C@H]3Cc3ccccn3)cc2OC)nc1`, the remaining at 0.25 h in data set [1] came to 78%; in data set [2], 71%. The figures for the IC50 in data set [3], in data set [4] and in data set [5] were 130 nM, 1100 nM and 5 nM, respectively.

For `O=C(Nc1ccc(F)cn1)c1ccc(CN2C(=O)c3ccc(Cl)cc3NC(=O)[C@H]2Cc2ccccn2)cc1Cl`, the remaining at 0.25 h in data set [1] is 88%; in data set [2], 69%. The IC50 was found to be 130 nM in data set [3], 1800 nM in data set [4] and 4 nM in data set [5].

With `O=C(c1ccc(CN2C(=O)c3ccc(Cl)cc3NC(=O)[C@H]2Cc2ccccn2)cc1)c1c[nH]c2cccnc12`, the remaining at 0.25 h in data set [1] was 87%; in data set [2], 93%. The IC50 in data set [3] worked out at 1800 nM; in data set [4], 18000 nM; in data set [5], 2 nM.

Consider `Cn1cc(C(=O)c2ccc(CN3C(=O)c4ccc(Cl)cc4NC(=O)[C@H]3Cc3ccccn3)cc2)c2ncccc21`, for which the remaining at 0.25 h in data set [1] came to 67%; in data set [2], 76%. In addition, the IC50 turned out to be 330 nM in data set [3], 5300 nM in data set [4] and 6 nM in data set [5].

For the compound `Cc1cc(CN2C(=O)c3ccc(Cl)cc3NC(=O)[C@H]2Cc2ccccn2)ccc1C(=O)Nc1ccc(C(F)(F)F)cn1`, the figures for the remaining at 0.25 h in data set [1] and in data set [2] were 100% and 99%, respectively. The IC50 in data set [3] was determined as 170 nM; in data set [4] it was 2400 nM; in data set [5] it was 20 nM.

`Cc1ccnc(C(=O)c2ccc(CN3C(=O)c4ccc(Cl)cc4NC(=O)[C@H]3Cc3ccccn3)cc2)c1`: the figures for the remaining at 0.25 h in data set [1] and in data set [2] were 26% and 48%, respectively. Also, the IC50 in data set [5] worked out at 74 nM.

As to `Cc1ccc(NC(=O)c2ccc(CN3C(=O)c4ccc(Cl)cc4NC(=O)[C@H]3Cc3ccccn3)cc2C)nc1`, the results for the remaining at 0.25 h in data set [1] and in data set [2] were 61% and 31%, respectively. Also, the IC50 in data set [3] is 61 nM; in data set [4] it was 860 nM; in data set [5], 7 nM.

As for `Cn1cnc(C(=O)c2ccc(CN3C(=O)c4ccc(Cl)cc4NC(=O)[C@H]3Cc3ccccn3)cc2)c1`, the remaining at 0.25 h in data set [1] came to 44%; in data set [2], 16%. Besides, the IC50 in data set [3] is greater than 100000 nM; in data set [4], greater than 100000 nM; in data set [5] it was 230 nM.

Consider `COc1cnc(NC(=O)c2ccc(CN3C(=O)c4ccc(Cl)cc4NC(=O)[C@H]3Cc3ccccn3)cc2C)nc1`, for which the remaining at 0.25 h in data set [1] is 82%; in data set [2], 39%. Further, the IC50 worked out at 29 nM in data set [3], 690 nM in data set [4] and 4 nM in data set [5].

For the compound `COc1cc(CN2C(=O)c3ccc(Cl)cc3NC(=O)[C@H]2Cc2ccccn2)ccc1C(=O)Nc1ccc(C(F)(F)F)cn1`, the remaining at 0.25 h was determined as 100% in data set [1] and 83% in data set [2]. In addition, the IC50 in data set [3] is 660 nM; in data set [4], 31000 nM; in data set [5], 41 nM.

For the compound `O=C(O)c1ccc(CN2C(=O)c3ccc(Cl)cc3NC(=O)[C@H]2Cc2ccccn2)cc1`, the IC50 in data set [5] is 180 nM.

For the compound `O=C(c1ccc(CN2C(=O)c3ccc(Cl)cc3NC(=O)[C@H]2Cc2ccccn2)cc1)c1cccn2ccnc12`, the remaining at 0.25 h came out at 44% in data set [1] and 27% in data set [2]. Further, the figures for the IC50 in data set [3], in data set [4] and in data set [5] were 660 nM, 8100 nM and 8 nM, respectively.

In the case of `N#Cc1ccc(NC(=O)c2ccc(CN3C(=O)c4ccc(Cl)cc4NC(=O)[C@H]3Cc3ccccn3)cc2Cl)nc1`, the remaining at 0.25 h in data set [1] was determined as 90%; in data set [2], 84%. Besides, the IC50 in data set [3] was found to be 52 nM; in data set [5] it was 8 nM.

For the compound `COc1ccc(NC(=O)c2ccc(CN3C(=O)c4ccc(Cl)cc4NC(=O)[C@H]3Cc3ccccn3)cc2Cl)nc1`, the results for the remaining at 0.25 h in data set [1] and in data set [2] were 100% and 71%, respectively. Besides, the remaining at 2 h in data set [6] (read-out: Stability) worked out at 100%. Besides, the IC50 in data set [3] came out at 61 nM; in data set [4], 760 nM; in data set [5], 5 nM.

`COc1cnc(NC(=O)c2ccc(CN3C(=O)c4ccc(Cl)cc4NC(=O)[C@H]3Cc3ccccn3)cc2Cl)cn1`: the remaining at 0.25 h in data set [1] was 100%; in data set [2] it was 68%. For the same compound, the 50% inhibitory concentration (IC50) stood at 490 nM in data set [3], 3400 nM in data set [4] and 21 nM in data set [5].

For `Cc1cc(CN2C(=O)c3ccc(Cl)cc3NC(=O)[C@H]2Cc2ccccn2)ccc1C(=O)Nc1ccc(C#N)cn1`, the values for the remaining at 0.25 h in data set [1] and in data set [2] were 90% and 70%, respectively. The values for the IC50 in data set [3] and in data set [5] were 78 nM and 3 nM, respectively.
